Source: publication PMC3755880 (The Biochemical journal, 2009)
No end group written: not given here.

Tests used:
[1] = test system: interaction between Iα and the catalytic domain of PKN1; conditions: ref [24]; cited from earlier work
PKN [2] = target: T1, PKN (Homo sapiens, UniProt Q16512); conditions: cited from earlier work; for inhibition of kinase activity of PKN: ref [20]
cellular membranes = conditions: ref [28]; cited from earlier work
[3] = test system: androgen receptor-induced tumour cell proliferation; conditions: by inhibition of PKN1; ref [7]; cited from earlier work
human PKN1 [4] = target: T2, human PKN1 (Homo sapiens, UniProt Q16512); experiment: In vitro kinase assay, δpeptide substrate, PKN1 catalytic domain; assay type: biochemical; conditions: for inhibition of peptide kinase activity of PKN1: δpeptide substrate, various peptide concentrations, up to 50 μM, 30 °C, 5 min, pH 7.5, 40 μM ATP, representative of three independent experiments
T2 sequence (Q16512 543-942 limits assumed): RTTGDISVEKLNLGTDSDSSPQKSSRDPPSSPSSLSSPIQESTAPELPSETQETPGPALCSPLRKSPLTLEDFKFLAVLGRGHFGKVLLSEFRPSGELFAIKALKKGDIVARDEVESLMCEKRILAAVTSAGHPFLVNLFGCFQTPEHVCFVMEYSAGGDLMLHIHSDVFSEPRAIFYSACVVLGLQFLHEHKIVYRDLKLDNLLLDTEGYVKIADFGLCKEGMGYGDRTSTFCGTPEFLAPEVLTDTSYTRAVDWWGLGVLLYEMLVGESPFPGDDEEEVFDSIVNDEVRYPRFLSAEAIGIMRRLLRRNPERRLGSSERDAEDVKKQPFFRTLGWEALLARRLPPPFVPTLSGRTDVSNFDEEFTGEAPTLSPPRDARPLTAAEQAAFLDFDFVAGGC

[5] = test system: catalytic domain of all isoforms of PKNs; conditions: ref [24], cited from earlier work
PKCδ = conditions: ref [24]; cited from earlier work
PKA = conditions: ref [24]; cited from earlier work
rat PKCδ = experiment: Phosphorylation of GST-tagged oligopeptides by PKCδ; assay type: biochemical; conditions: GST-fused peptide substrate; 30 °C, 5 min
rat PKCα = experiment: Phosphorylation of GST-tagged oligopeptides by PKCα; assay type: biochemical; conditions: GST-fused peptide substrate; 30 °C, 5 min
Method in brief: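 GST-fused rat PKCα catalytic domain (332–end) was Sf9/baculovirus-expressed and purified. Reactions were stopped in boiled Laemmli buffer, run on 15% SDS/PAGE, and phosphorylation was read by radioactivity imaging.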

human PKN1 [6] = target: T2, human PKN1; experiment: Phosphorylation of GST-tagged oligopeptides by PKN1; assay type: biochemical; conditions: GST-fused peptide substrate; 30 °C, 5 min
PKN [7] = target: T1, PKN; experiment: In vitro kinase assay, PKN; assay type: biochemical; conditions: Supplementary Figure S4
Method in brief: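 Catalytic domains of human PKN1 (543–end) and PKC isoforms were GST-fused, baculovirus/Sf9-expressed and affinity-purified. 10 ng kinase was incubated 5 min at 30 °C in 20 mM Tris/HCl pH 7.5, 4 mM MgCl2, 40 μM ATP, [γ-32P]ATP, 100 μM δpeptide (PKCδ 137–153, A147S) and BSA or GST, ± peptides. Reactions were read on P81 paper by Cherenkov counting; no-peptide activity = 100%.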

T1 sequence (Q16512 543-942 limits assumed): as above

Compound: CCCCC/C=C\C/C=C\C/C=C\C/C=C\CCCC(=O)O [Arachidonic acid, arachidonic acid]
- effect on interaction between Iα and catalytic domain of PKN1 [1]: directly interfere with the interaction
- relief of autoinhibition of wild-type PKN1 by Iα [1]: relieve the catalytic activity of wild-type PKN1 from autoinhibition by Iα
- activation of PKN in vitro (PKN [2]; ref [1]): activated

Compound: CC1CNCCN1S(=O)(=O)c1cccc2cnccc12 (stereo not shown) [H-7]
- inhibition of kinase activity of PKN (PKN [2]): potently inhibit

Compound: O=C(O)CCCc1ccc2ccc3cccc4ccc1c2c34 [Pyrenebutyrate, pyrenebutyrate]
- ability of CPP-fused peptides to translocate across cellular membranes (cellular membranes): improve the ability of CPP-fused peptides to translocate across cellular membranes

Compound: Cn1cc(C2=C(c3cn(CCCSC(=N)N)c4ccccc34)C(=O)NC2=O)c2ccccc21 [Ro318220]
- effect on androgen receptor-induced tumour cell proliferation [3]: blocks proliferation

Compound: CN(C)CCCn1cc(C2=C(c3c[nH]c4ccccc34)C(=O)NC2=O)c2ccccc21 [bisindolylmaleimide I]
- inhibition of kinase activity of PKN (PKN [2]): potently inhibit

Compound: AEVTFRNPVIERIPRLRR
- inhibition of peptide kinase activity of PKN1 (human PKN1 [4]): partially inhibited

Compound: His6-tagged Iα: His-tagged region comprising amino acid residues 455–511 of PKN1
- inhibition of PKN kinase activity by His-tagged Iα ([5]; direct effects on the catalytic region): potently inhibited
- inhibition of catalytic domain of all PKN isoforms [5]: inhibited
- effect on PKCδ (PKCδ): no inhibitory effect
- effect on PKA (PKA): no inhibitory effect

Compound: KRRKPSFRNP [NS1]
- phosphorylation by PKCδ (rat PKCδ): efficiently phosphorylated
- phosphorylation by PKCα (rat PKCα): efficiently phosphorylated

Compound: LSKVTSKCGS [tau320]
- phosphorylation by PKCδ (rat PKCδ): efficiently phosphorylated
- phosphorylation by PKN1 (human PKN1 [6]): efficiently phosphorylated

Compound: NERHEVQLDMEPQGCLV
- inhibition of peptide kinase activity of PKN1 (human PKN1 [4]): did not inhibit

Compound: PRLRRQKKIFSKQQG [PRL]
- Ki (human PKN1 [4]): 700 nM
- effect on apparent Km for δpeptide (human PKN1 [4]; Michaelis–Menten fit, increasing PRL concentrations): increased the apparent Km

Compound: PRLRRQKKIFSKQQG-NH-CH2CH2-SH [PRL-SH]
- selectivity for PKN over PKC in vitro (PKN [7]): selective inhibition of PKN

Compound: PVIERIPRLRRQKKI
- inhibition of peptide kinase activity of PKN1 (human PKN1 [4]): partially inhibited

Compound: QKKIFSKQQGKAFQAARQMN
- inhibition of peptide kinase activity of PKN1 (human PKN1 [4]): partially inhibited
